# Results: ChEMBL document CHEMBL1177701, “Synthesis, biological evaluation, and structure-activity relationships of dithiolethiones as inducers of cytoprotective phase 2 enzymes” (J Med Chem, 2010)
# Active and inactive are the calls of the source. The calls are words filed in the database; no cut-off is given here.
# What was measured:
# NBT2 [1] = assay: Induction of GCL protein expression in rat NBT2 cells at 25 to 50 uM after 24 hrs by Western blot analysis; assay type: functional, cell-based
# How it was run: (§1)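 NBT-II rat bladder carcinoma cells grown in MEM with 10% FBS. Plated overnight, then exposed to compound at 25 or 50 µM for 24 h, with 0.1% DMSO final. Cells trypsinized, lysed with 1 mM PMSF and sonicated. 25-40 µg protein taken for Western blot, GAPDH as loading control. At least two experiments.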
# NBT2 [2] = assay: Induction of GST-mu protein expression in Nrf gene knockout rat NBT2 cells at 25 uM after 24 hrs Western blot analysis; assay type: functional, cell-based
# How it was run: (§2)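 NBT-II cells transfected with Nrf2 stealth RNAi or control RNAi (0.584 nmol per dish, lipofectamine 2000) for 48 h. Then treated with compound at 25 µM or vehicle for 24 h, with 0.1% DMSO final. Lysates analyzed by Western blot for Nrf2, GCL, GST-α, GST-μ and NQO1, with GAPDH as loading control.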
# [3] = biological target: T1, Nuclear factor erythroid 2-related factor 2 (Rattus norvegicus) (UniProt O54968); assay: Induction of Nrf-mediated GCL protein expression in wild type rat NBT2 cells at 25 uM after 24 hrs Western blot analysis; assay type: functional, cell-based; how it was run: as §2
# T1 sequence (whole entry): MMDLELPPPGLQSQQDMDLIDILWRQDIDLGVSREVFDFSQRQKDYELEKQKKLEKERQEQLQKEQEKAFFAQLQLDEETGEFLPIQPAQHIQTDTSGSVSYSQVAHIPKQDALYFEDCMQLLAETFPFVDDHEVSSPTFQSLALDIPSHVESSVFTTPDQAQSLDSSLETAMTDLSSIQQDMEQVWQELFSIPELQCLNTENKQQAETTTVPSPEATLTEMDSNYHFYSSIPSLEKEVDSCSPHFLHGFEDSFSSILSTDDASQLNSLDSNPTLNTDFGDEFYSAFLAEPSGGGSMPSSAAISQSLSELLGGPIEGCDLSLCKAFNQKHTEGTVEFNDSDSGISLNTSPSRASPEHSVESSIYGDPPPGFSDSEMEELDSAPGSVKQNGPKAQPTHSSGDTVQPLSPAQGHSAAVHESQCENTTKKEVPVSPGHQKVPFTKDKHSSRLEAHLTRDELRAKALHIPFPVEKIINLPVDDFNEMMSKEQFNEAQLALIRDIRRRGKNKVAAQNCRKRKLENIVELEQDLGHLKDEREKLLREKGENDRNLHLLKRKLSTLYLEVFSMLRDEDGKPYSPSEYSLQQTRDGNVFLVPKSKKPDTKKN
# [4] = biological target: T1, Nuclear factor erythroid 2-related factor 2 (Rattus norvegicus); assay: Induction of Nrf-mediated NQO1 protein expression in wild type rat NBT2 cells at 25 uM after 24 hrs Western blot analysis; assay type: functional, cell-based; how it was run: as §2
# NBT2 [5] = assay: Induction of Nrf protein expression in Nrf gene knockout rat NBT2 cells at 25 uM after 24 hrs Western blot analysis; assay type: functional, cell-based; how it was run: as §2
# NBT2 [6] = assay: Induction of GST-alpha protein expression in Nrf gene knockout rat NBT2 cells at 25 uM after 24 hrs Western blot analysis; assay type: functional, cell-based; how it was run: as §2
# NBT2 [7] = assay: Induction of GST-alpha protein expression in rat NBT2 cells after 24 hrs by Western blot analysis; assay type: functional, cell-based; how it was run: as §1
# NBT2 [8] = assay: Induction of GCL protein expression in Nrf gene knockout rat NBT2 cells at 25 uM after 24 hrs Western blot analysis; assay type: functional, cell-based; how it was run: as §2
# [9] = biological target: T1, Nuclear factor erythroid 2-related factor 2 (Rattus norvegicus); assay: Induction of Nrf-mediated GST-alpha protein expression in wild type rat NBT2 cells at 25 uM after 24 hrs Western blot analysis; assay type: functional, cell-based; how it was run: as §2
# Rattus norvegicus [10] = assay: Ex vivo induction of NQO1 in Sprague-Dawley rat duodenum at 7.5 umol/kg/day, po for 10 days measured on day 11 relative to control; assay type: functional
# How it was run: (§3)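 Organs taken from the same rats used for the bladder study: female Sprague-Dawley, compound at 7.5 µmol/kg/day by gavage or soya oil for 10 days, killed on day 11. GI contents rinsed out under cold water and tissues stored at −80°C. Homogenized in 0.2% Triton X-100 and centrifuged. Supernatant NQO1 activity measured by the Ernster method, expressed as treated/control.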
# NBT2 [11] = assay: Induction of NQO1 protein expression in Nrf gene knockout rat NBT2 cells at 25 uM after 24 hrs Western blot analysis; assay type: functional, cell-based; how it was run: as §2
# Rattus norvegicus [12] = assay: Ex vivo induction of NQO1 in Sprague-Dawley rat liver at 7.5 umol/kg/day, po for 10 days measured on day 11 relative to control; assay type: functional; how it was run: as §3
# NBT2 [13] = assay: Induction of GST-pi protein expression in rat NBT2 cells at 25 to 50 uM after 24 hrs by Western blot analysis; assay type: functional, cell-based; how it was run: as §1
# NBT2 [14] = assay: Induction of NQO1 protein expression in rat NBT2 cells after 24 hrs by Western blot analysis; assay type: functional, cell-based; how it was run: as §1
# Rattus norvegicus [15] = assay: Ex vivo induction of NQO1 in Sprague-Dawley rat colon at 7.5 umol/kg/day, po for 10 days measured on day 11 relative to control; assay type: functional; how it was run: as §3
# Rattus norvegicus [16] = assay: Ex vivo induction of NQO1 in Sprague-Dawley rat kidney at 7.5 umol/kg/day, po for 10 days measured on day 11 relative to control; assay type: functional; how it was run: as §3
# Rattus norvegicus [17] = assay: Ex vivo induction GST-pi protein expression in Sprague-Dawley rat bladder at 7.5 umol/kg/day, po for 10 days measured on day 11 by Western blot analysis; assay type: functional, organism-based
# How it was run: (§4)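 Female Sprague-Dawley rats, 3 per group, gavaged once daily with compound at 7.5 µmol/kg or soya oil vehicle for 10 days. Killed on day 11. Bladder homogenized in 10 mM Tris-HCl pH 7.4, 0.25 M sucrose, 1 mM PMSF, 1 µg/ml leupeptin. 25-40 µg protein run by SDS-PAGE, then Western blot, with GAPDH as loading control.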
# Rattus norvegicus [18] = assay: Ex vivo induction of GST in Sprague-Dawley rat bladder at 7.5 umol/kg/day, po for 10 days measured on day 11 relative to control; assay type: functional
# How it was run: (§5)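 Female Sprague-Dawley rats, 6 per group, gavaged with compound at 7.5 µmol/kg/day or soya oil for 10 days and killed on day 11. Bladder homogenized in ice-cold 0.2% Triton X-100 and cleared by centrifugation. NQO1 activity measured by the Ernster method, GST by the Habig method. Reported as treated/control mean ± SEM, ANOVA with Student-Newman-Keuls test.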
# Rattus norvegicus [19] = assay: Ex vivo induction of NQO1 in Sprague-Dawley rat bladder at 7.5 umol/kg/day, po for 10 days measured on day 11 relative to control; assay type: functional; how it was run: as §5
# Rattus norvegicus [20] = assay: Ex vivo induction GST-alpha protein expression in Sprague-Dawley rat bladder at 7.5 umol/kg/day, po for 10 days measured on day 11 by Western blot analysis; assay type: functional, organism-based; how it was run: as §4
# Rattus norvegicus [21] = assay: Ex vivo induction GCL protein expression in Sprague-Dawley rat bladder at 7.5 umol/kg/day, po for 10 days measured on day 11 by Western blot analysis; assay type: functional, organism-based; how it was run: as §4
# [22] = biological target: T1, Nuclear factor erythroid 2-related factor 2 (Rattus norvegicus); assay: Induction of Nrf in wild type rat NBT2 cells at 25 uM after 24 hrs Western blot analysis; assay type: functional, cell-based; how it was run: as §2
# [23] = biological target: T1, Nuclear factor erythroid 2-related factor 2 (Rattus norvegicus); assay: Induction of Nrf-mediated GST-mu protein expression in wild type rat NBT2 cells at 25 uM after 24 hrs Western blot analysis; assay type: functional, cell-based; how it was run: as §2
# Rattus norvegicus [24] = assay: Ex vivo induction of NQO1 in Sprague-Dawley rat jejunum at 7.5 umol/kg/day, po for 10 days measured on day 11 relative to control; assay type: functional; how it was run: as §3
# NBT2 [25] = assay: Induction of GST-mu protein expression in rat NBT2 cells after 24 hrs by Western blot analysis; assay type: functional, cell-based; how it was run: as §1
# Rattus norvegicus [26] = assay: Ex vivo induction of NQO1 in Sprague-Dawley rat ileum at 7.5 umol/kg/day, po for 10 days measured on day 11 relative to control; assay type: functional; how it was run: as §3
# Rattus norvegicus [27] = assay: Ex vivo induction of NQO1 in Sprague-Dawley rat lung at 7.5 umol/kg/day, po for 10 days measured on day 11 relative to control; assay type: functional; how it was run: as §3
# Rattus norvegicus [28] = assay: Ex vivo induction of NQO1 in Sprague-Dawley rat stomach at 7.5 umol/kg/day, po for 10 days measured on day 11 relative to control; assay type: functional; how it was run: as §3
# Rattus norvegicus [29] = assay: Ex vivo induction GST-mu protein expression in Sprague-Dawley rat bladder at 7.5 umol/kg/day, po for 10 days measured on day 11 by Western blot analysis; assay type: functional, organism-based; how it was run: as §4
structure (smiles),measurement,setting,value
COC(=O)c1cssc1=S,Activity,NBT2 [1],Active
same,Activity,NBT2 [2],inactive
same,Activity,[3],Active
same,Activity,[4],Active
same,Activity,NBT2 [5],inactive
same,Activity,NBT2 [6],inactive
same,Activity,NBT2 [7],Dose-dependent effect
same,Activity,NBT2 [8],inactive
same,Activity,[9],Active
same,fold change (FC),Rattus norvegicus [10],1.17
same,Activity,NBT2 [11],inactive
same,fold change (FC),Rattus norvegicus [12],1.07
same,Activity,NBT2 [13],inactive
same,Activity,NBT2 [14],Dose-dependent effect
same,fold change (FC),Rattus norvegicus [15],0.89
same,fold change (FC),Rattus norvegicus [16],1.45
same,Activity,Rattus norvegicus [17],inactive
same,fold change (FC),Rattus norvegicus [18],2.69
same,fold change (FC),Rattus norvegicus [19],5.05
same,Activity,Rattus norvegicus [20],Active
same,Activity,Rattus norvegicus [21],Active
same,Activity,[22],Active
same,Activity,[23],Active
same,fold change (FC),Rattus norvegicus [24],1.13
same,Activity,NBT2 [25],Dose-dependent effect
same,fold change (FC),Rattus norvegicus [26],0.95
same,fold change (FC),Rattus norvegicus [27],1.07
same,fold change (FC),Rattus norvegicus [28],2.36
same,Activity,Rattus norvegicus [29],Active
